Assay [1] has as its system PC-3. Briefly: Cell cycle arrest in human PC3 cells assessed as accumulation at S phase at 0.5 uM incubated for 24 hrs by propidium iodide staining based FACS assay (reference value: 23.5%). The format is functional. In outline:
(§1)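 PC-3 cells in RPMI-1640 with 10% FBS at 37 °C and 5% CO2. Cells were plated at 1.0×10^5 cells/mL and pre-incubated 24 h, then treated. They were collected by centrifugation, fixed in 70% ethanol overnight at 4 °C, resuspended in PBS with RNase A and propidium iodide, and analysed by flow cytometry for phase distribution against untreated control.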
A general note: In flow cytometry, cells or beads pass a laser one at a time.

Assay [2] relates to PC-3. The assay can be described thus: Cell cycle arrest in human PC3 cells assessed as accumulation at G2/M phase at 0.5 uM incubated for 24 hrs by propidium iodide staining based FACS assay (reference value: 14%). The format is functional. In outline: as §1
The species entered for assay [3] is Homo sapiens. Briefly: Inhibition of tubulin polymerization in human PC3 cells assessed as disruption of microtubule network at 0.02 uM incubated for 48 hrs by immunohistochemistry. The format is cell-based. Particulars: 1 uM, in the assay text read “at 1 uM” for “at 0.02 uM”. In short, it runs like this: (§2)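 PC-3 cells were treated for 48 h, then fixed with 4% paraformaldehyde for 30 min and permeabilized with 0.1% Triton X-100 at 4 °C in the dark for 30 min. After blocking in PBS with 5% BSA, cells took anti-α-tubulin (1:500) overnight at 4 °C, then TRITC goat anti-rabbit IgG (1:500) for 1 h at RT. Nuclei were DAPI-stained and imaged by fluorescence microscopy at 20×.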

The test system of assay [4] is PC-3. Briefly: Cytotoxicity against human PC3 cells assessed as reduction in cell viability incubated for 48 hrs by SRB assay. The format is functional, cell-based. The conditions noted are these: PC-3, 48 h. In outline: (§3)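 SRB colorimetric antiproliferative assay. Cells were grown in RPMI-1640 with 10% heat-inactivated FBS and penicillin/streptomycin at 37 °C and 5% CO2, and compound-exposed for 48 h. IC50 is the concentration causing 50% inhibition of cell viability, given as mean ± SD of three determinations.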
(In general: The SRB assay estimates cell density from bound dye.)

Assay [5] relates to PC-3. Briefly: Cell cycle arrest in human PC3 cells assessed as accumulation at G0/G1 phase at 0.5 uM incubated for 24 hrs by propidium iodide staining based FACS assay (reference value: 62.5%). The format is functional. In outline: as §1
The species named for a further assay is Sus scrofa. Briefly: (§4) Inhibition of porcine brain tubulin polymerization incubated for 80 mins by fluorescence based spectrophotometry. In short, it runs like this:
(§5)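 Cell-free fluorescence kit assay. Tubulin (10 mg/mL) in buffer 1 with tubulin glycerol buffer and GTP (100 mM stock) was exposed to compound or DMSO for 80 min at 37 °C. Fluorescence (ex 360 nm, em 460 nm) was read each minute. IC50 was derived from five concentrations: 3, 5, 10, 20 and 40 μM.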

Assay [6] is described as follows: as §4. The arrangement: species or system Sus scrofa. In outline:
as §5

For assay [7], the species on record is Homo sapiens. The assay can be described thus: Inhibition of tubulin polymerization in human PC3 cells assessed as disruption of microtubule network at 1 uM incubated for 48 hrs by immunohistochemistry. The format is cell-based. In short, it runs like this:
as §2

The test system of another assay is HeLa. The assay can be described thus: Cytotoxicity against human HeLa cells assessed as reduction in cell viability incubated for 48 hrs by SRB assay. The format is functional, cell-based. In short, it runs like this:
as §3

Assay [8] relates to PC-3. The assay can be described thus: Cell cycle arrest in human PC3 cells assessed as accumulation at G2/M phase at 1 uM incubated for 24 hrs by propidium iodide staining based FACS assay (reference value: 14%). The format is functional. In outline:
as §1

Assay [9] relates to PC-3. The assay can be described thus: Cell cycle arrest in human PC3 cells assessed as accumulation at G0/G1 phase at 1 uM incubated for 24 hrs by propidium iodide staining based FACS assay (reference value: 62.5%). The format is functional. In short, it runs like this: as §1
Assay [10] has as its system PC-3. The assay can be described thus: Cell cycle arrest in human PC3 cells assessed as accumulation at S phase at 1 uM incubated for 24 hrs by propidium iodide staining based FACS assay (reference value: 23.5%). The format is functional. In outline:
as §1

The source made the active and inactive calls. No cut-off for these calls is given here.

As to `COc1ccc(C2(c3cc(OC)c(OC)c(OC)c3)CC(c3ccc(Cl)cc3)=NO2)cc1O` (configuration not stated), the Activity in the assay with PC-3 [1] was 13.3%; in the assay with PC-3 [2], 63.5%; in the assay on PC-3 [5], 23.2%; in the assay on PC-3 [8], 84.5%; in the assay with PC-3 [9], 6.7%; in the assay on PC-3 [10], 8.8%. For the same compound, the inhibition entry in the assay filed under Homo sapiens [3] and in the assay listed under Homo sapiens [7] was “Active” in each case. Moreover, the IC50 (usually the concentration that gives 50% inhibition) in the assay on PC-3 [4] worked out at 0.47 µM; in assay [6], 30.7 µM; in the assay on HeLa, 3.29 µM. For the same compound, the inhibition result in the assay filed under Sus scrofa is “Dose-dependent effect”.
